# Measured values collected from several papers.
# pIC50: −log10 of the molar value.
SMILES,target or system,read-out,technique,strain,time,endpoint,value
N.N.[Cl][Pt][Cl],PLC,cell growth or viability,MTT,,72 h,pIC50,5.09
Oc1c(Cl)cc(Cl)cc1-c1[nH]c(Cl)c(Cl)c1Cl,Pseudomonas aeruginosa,microbial growth,,ATCC27853,,MIC,64 µM
O=c1ccc2nc3ccc(OCc4ccc([N+](=O)[O-])o4)cc3oc-2c1,Pseudomonas aeruginosa,microbial growth,,,24 h,MIC,> 32 mg/L
Cc1sc2c(c1C)C(c1ccc(Cl)cc1)=N[C@@H](CC(=O)OC(C)(C)C)c1nnc(C)n1-2,Jurkat,cell growth or viability,ATP luminescence,,72 h,pIC50,6.00
COc1c(N2CC3CCCNC3C2)c(F)cc2c(=O)c(C(=O)OCc3cnc([N+](=O)[O-])s3)cn(C3CC3)c12 (centres unmarked),Pseudomonas aeruginosa,microbial growth,,ATCC27853,,MIC,6 µM
Oc1c(Br)cc(Br)cc1-c1[nH]c(Br)c(Br)c1Br,Pseudomonas aeruginosa,microbial growth,,ATCC27853,,MIC,64 µM
COc1c(N2C[C@@H]3CCCN[C@@H]3C2)c(F)cc2c(=O)c(C(=O)O)cn(C3CC3)c12,Mycobacteroides abscessus,microbial growth,,ATCC19977,,MIC,1 µM
O=c1ccc2nc3ccc(O)cc3oc-2c1,Pseudomonas aeruginosa,microbial growth,,,24 h,MIC,> 32 mg/L
